Measured values reported in ChEMBL document CHEMBL4513216, “Probing the Open Global Health Chemical Diversity Library for Multistage-Active Starting Points for Next-Generation Antimalarials” (ACS Infect Dis, 2020).

Assay: Toxicity liver stage against HepG2, at 10uM
Assay type: cell-based
Parameters: test concentration 10 uM, cell line HepG2-A16-CD81EGFP
Details: human, HepG2-A16-CD81EGFP cells; read-out: INHIBITION
Outline: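 Uninfected HepG2-A16-CD81EGFP cells, 3 × 10^3 per well, 1536-well, plated on prespotted compound at 10 μM final, parasite-free screening media added to match infected plates; puromycin 10 μM positive, DMSO 0.5% negative; run in parallel with 48 h PbLuc assay at 37 °C, 5% CO2; viability by CellTiter-Glo luminescence, normalized to controls.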

| SMILES | cytotoxicity at 10 µM [%] |
| --- | --- |
| CCN(CC)C(=O)CSc1sc2c(O)cc(=O)[nH]c2c1C(N)=O | 0.488 |
| CCc1cnc2c(c1Nc1ccc3c(c1)OCO3)c(=O)n(C)c(=O)n2C | 9.06 |
| O=S(=O)(NCC1(O)CCOc2ccccc21)c1ccc(Cl)s1 (stereo unspecified) | 6.87 |
| COc1cc(C(=O)NCCCc2ccccc2)on1 | -2.1 |
| Cc1cc(C)c(S(=O)(=O)Nc2c(C)nc(N(C)C)nc2C)cc1C | 6.63 |
| COCCN1C[C@H]2CCN(C(C)=O)CC[C@H]2S1(=O)=O | 15.4 |
| CCN1C[C@H]2CCN(C(=O)C3CCCO3)CC[C@H]2S1(=O)=O (stereo partly specified) | 18 |
| O=C1[C@@H]2CCN(C3CCC3)C[C@@H]2OCCN1Cc1ccncc1 | -135 |
| O=C(c1cnccn1)N1CCc2onc(CN3CCCC3)c2C1 | 8.7 |
| CS(=O)(=O)N1Cc2nccn2CC(CN2CCCC2)C1 (stereo unspecified) | -111 |
| Cn1cc(CN2CCC3(CCCN(C(=O)c4cnccn4)C3)C2)cn1 (stereo unspecified) | -131 |
| CCOc1ccccc1C(=O)Oc1cc(=O)n2cccc(C)c2n1 | 22.1 |
| COc1cccc(C(c2c(C)n[nH]c2O)c2c(C)n[nH]c2O)c1OC | 12.4 |
| Cc1ccccc1-n1c(O)cc(C)c(C#N)c1=O | -1.54 |
| COc1ccccc1C(=O)Nc1c(F)c(C(=O)NC2CCCC2)nn1C | -10.8 |
| CCS(=O)(=O)NCCCn1ncc2c(C)cccc21 | 6.8 |
| O=C1CN([C@@H]2CC[C@@H](NS(=O)(=O)c3ccccc3)[C@H]2O)CCN1 | 7.41 |
| O=C(NC1CC1)[C@H]1CN(Cc2ccccc2)C[C@@H]1C(=O)c1ccccc1 | 0.401 |
| CCNC(=O)C1(Cc2cc(-c3ccccc3)no2)CCCN(C(C)C)C1 (stereo unspecified) | 1.62 |
| O=C(c1ccc2[nH]nnc2c1)N1C[C@H](O)[C@]2(CCCO2)C1 | 3.42 |
| Cc1oc2c(c1C(=O)N1C[C@H](O)[C@]3(CCCO3)C1)CCCC2 | -0.4 |
| CC(C)(C)OC(=O)N[C@@H]1C[C@@H](O)CN(C(=O)c2cccc(F)c2)C[C@H]1O | 0.187 |
| Cc1cncnc1C1CCN(CC2CC2)CC1 | -1.06 |

| SMILES | cytotoxicity at 10 µM [%] |
| --- | --- |
| NC(=O)c1cn[nH]c1C1CCCN1C(=O)c1cnccn1 (stereo unspecified) | -6.17 |
| Cc1ccn(CCNC(=O)C2CCN(S(=O)(=O)c3ccc(F)cc3)C2)n1 (stereo unspecified) | -24.5 |
| CC(=O)N1CCc2nnc(C3CCCCN3CC3CC3)n2CC1 (stereo unspecified) | -15.4 |
| Cc1ccc(C2CCCN(C(=O)c3cnn(C)c3)C2)nc1 (stereo unspecified) | -25.8 |
| Cc1cc(C)c2cc(CNCCCN3CCOCC3)c(=O)[nH]c2c1 | -23.8 |
| COc1cccc(CN2CCC3(CC(Nc4ccncn4)C3)C2)c1F (stereo unspecified) | 1.69 |
| Cc1cc(C)nc(Nc2cccc(C3CCCN(CCO)C3)n2)n1 (stereo unspecified) | -12.9 |
| Cn1cccc1C(=O)N1CCCCC1c1[nH]ncc1S(C)(=O)=O (stereo unspecified) | -4.66 |
| Cc1cccc(C(=O)N2CCCCC2c2[nH]ncc2S(C)(=O)=O)c1 (stereo unspecified) | -7.44 |
| COc1nccc(C(F)(F)F)c1C(=O)O | 16 |
| Cc1cc(N(C)C)nc(N2CCCC2c2cc(C)on2)n1 (stereo unspecified) | -2.38 |
| O=C(O)c1ccn(-c2ccccc2NC(=O)c2ccccc2Cl)n1 | -161 |
| Cc1nc(CN2CCN(CC(O)CN3CCOCC3)CC2)oc1C (stereo unspecified) | 5.92 |
| O=C1NCCCCC1NC(=O)C1(c2ccccc2)CCOCC1 (stereo unspecified) | -14.2 |
| O=C1CCCCN1CCCNCc1cnc(C2CCC2)s1 | 0.00973 |
| O=C(NS(=O)(=O)c1cccc(C(F)(F)F)c1)c1cnsn1 | -2.98 |
| CCN(C)c1cc(CNC(=O)CNC(=O)CC2CCCCC2)ccn1 | 2.34 |
| Fc1ccc(C2(NCc3ccccc3)CCOCC2)cc1 | -9.91 |
| CN(C1CCCCC1)S(=O)(=O)NC1CCCN(c2ncccn2)C1 (stereo unspecified) | 3.7 |
| O=C(NCCNC(=O)C1CC1)c1cnc(-c2ccccc2)nc1 | 12.3 |
| CC(C(=O)N1CCN(Cc2ccncc2)CC1)n1cncn1 (stereo unspecified) | -4.73 |
| CCN(CC)c1ncc(CNC2CCc3nc(C)nn3C2)s1 (stereo unspecified) | 2.78 |
| CCN(C(=O)C(C)C)C(c1cccnc1)c1ccc2c(c1)CCO2 (stereo unspecified) | 2.14 |

| SMILES | cytotoxicity at 10 µM [%] |
| --- | --- |
| O=C(CCc1ccncc1)NCCOc1ncc(Cl)cc1Cl | -2.56 |
| CC(NCc1cccc2c1OCCO2)c1cc2c(cc1Br)OCCO2 (stereo unspecified) | 3.6 |
| O=S1(=O)CCC(n2cc(CNc3ccccc3Br)cn2)C1 (stereo unspecified) | -4.9 |
| COCCOCC(=O)NC(C#N)c1cccc(Cl)c1Cl (stereo unspecified) | 7.84 |
| COCCCNC(=O)CN1CCSC(c2ccccc2)C1 (stereo unspecified) | 13.5 |
| O=C(CCCc1ccccn1)NCC(O)c1ccccc1Cl (stereo unspecified) | -9.08 |
| O=C(Cn1nnc(-c2cc3ccccc3o2)n1)N1CCOCC1 | 7.63 |
| Cc1cccc(N(CCC(N)=O)CC(=O)Nc2cc(Cl)ccc2Cl)c1 | 11.3 |
| Cc1ccc(C(=O)NCCCn2cncn2)c(=O)[nH]1 | -14.4 |
| CC(C)c1nc(/C=C/c2cnn(-c3ccc(Cl)cc3)c2)ncc1C(=O)O | -6.21 |
| CC(C)(NC(=O)c1ccc(-c2ccc(F)cc2)s1)C(N)=O | -4.05 |
| CN(C)C(=O)C1CN(Cc2ccc(C#N)cc2F)c2ccccc2O1 (stereo unspecified) | 7.14 |
| CN(CC(=O)NCCCOc1ccc(F)cc1)c1ccc(C#N)cn1 | -0.844 |
| O=C(NCC1(O)CCC1)c1cccc(-n2cccn2)c1 | -2.44 |
| COc1ccc(OC)c(CN(C)c2nc3c(cnn3C)c(=O)[nH]2)c1 | 59.5 |
| O=C1CC(NS(=O)(=O)c2ccccc2)CN1Cc1ccccc1 (stereo unspecified) | 6.89 |
| Cc1nc(CN2CCN(C(=O)COCc3ccccc3)CC2)no1 | -14.1 |
| CC(NC(=O)COc1nc(C(C)(C)C)no1)c1ccco1 (stereo unspecified) | -5.41 |
| Cn1cc(Br)c(=O)c(NS(=O)(=O)c2cc(F)ccc2Cl)c1 | -11 |
| COC[C@@]12CCO[C@@H]1CCN(C(=O)C1CCSCC1)C2 | -104 |
| Cc1cn2c(=O)c(-c3ccnc(N4CCC[C@@H]4CO)n3)cnc2s1 | -9.52 |
| CN1CCC(N(Cc2ccncc2)Cc2nc3c(s2)CCCC3)CC1 | -2.56 |
| O=C1CC[C@@H](CN(Cc2ccncc2)Cc2nc(-c3cccs3)no2)N1 | -10.7 |

| SMILES | cytotoxicity at 10 µM [%] |
| --- | --- |
| COc1ccccc1Oc1ncccc1CNC(=O)CN1CCCC1=O | -4.72 |
| Cc1ccc2ncn(C(C)Cn3cccn3)c(=O)c2c1 (stereo unspecified) | 4.4 |
| CC1=C(CCN2CC[C@@H](N3CCC(O)CC3)[C@H](O)C2)C(C)(C)CCC1 | -4.42 |
| CCn1ccnc1CN(C)c1cc(C2CCCNC2)nc(C)n1 (stereo unspecified) | -2.48 |
| COc1cc(F)c(-n2cnc(CCNC(C)=O)c2)cc1F | -12.1 |
| Cc1ncc(S(C)(=O)=O)c(N2Cc3ccccc3C2)n1 | -18.3 |
| Cc1ccccc1CN(CCN(C)C)Cc1ncc[nH]1 | -7.11 |
| O=C(O)C(c1ccc2c(c1)OCCO2)N1CCSCC1 (stereo unspecified) | 1.38 |
| Cc1nc(CN)cc(N2CCC(O)(c3ccc(Cl)cc3)CC2)n1 | -8.13 |
| CCC(=O)Nc1cccc(OCC(=O)N(C)Cc2nc(C)c[nH]2)c1 | -4.54 |
| CCn1nc(C)c(CN(CCOC)Cc2ccccn2)c1C | 9.77 |
| CCc1c(C)sc2ncnc(N3CCN(C4CCOCC4)CC3)c12 | 8.48 |
| CSc1ccccc1CC1CCCS(=O)(=O)C1 (stereo unspecified) | 2.26 |
| CCN1CCC(Cn2ccc3ccc(C(=O)OC)cc3c2=O)C1 (stereo unspecified) | -9.09 |
| CC[C@@H](c1ccccc1)n1c(CN)n[nH]c1=O | -4.34 |
| Cc1ccc(F)c(OC2(C(=O)O)CCN(C(=O)c3ccccc3)CC2)c1 | 4.2 |
| Cc1nn(C)c(C)c1-c1ccnc(N(C)Cc2noc(C(C)C)n2)n1 | 26.4 |
| Cc1ccc(-c2ccc(Cl)nn2)cc1S(=O)(=O)N1CCOCC1 | -4.26 |
| CCCc1c(C2CCOC(C)(C)C2)nc(N)c(C#N)c1-c1cnn(C)c1 (stereo unspecified) | -3.22 |
| Cc1nc(C)c(C(=O)NCCn2nc3ccccn3c2=O)s1 | -2.51 |
| CCc1nc2n(n1)CC(NCc1nc(-c3ccccn3)no1)CC2 (stereo unspecified) | -3.45 |
| Cc1noc(C)c1S(=O)(=O)NC(=O)COc1ccc(C(C)C)cc1 | 2.1 |
| Cc1ccc(C(=O)N2CCN(Cc3cccs3)CC2)c(=O)[nH]1 | -8.39 |

| SMILES | cytotoxicity at 10 µM [%] |
| --- | --- |
| Cc1cnn(CC2CCCCN2Cc2cc(C)no2)c1 (stereo unspecified) | -9.21 |
| COc1cccc(CCC(=O)N2CCN(CC(C)(C)O)CC2)c1 | -8.39 |
| CC(C)(C)c1nc(CN2CCCC(Cn3cncn3)C2)no1 (stereo unspecified) | -0.0792 |
| CCc1nc(CC(=O)N2CCN(c3cnccn3)CC2)cs1 | 1.97 |
| CCn1c(C)nnc1CN(C)C1CCN(CCCOC)C1 (stereo unspecified) | 4.19 |
| Cc1oc(-c2ccco2)nc1CC(=O)N1CCC(C(O)C(F)(F)F)CC1 (stereo unspecified) | -5.25 |
| O=C1CC2(CCCNC2)C(=O)N1Cc1ccc(F)cc1 (stereo unspecified) | 1.65 |
| Cc1nc(NC(=O)C2(C)CN(C)CCO2)sc1C (stereo unspecified) | 2.44 |
| CN1C[C@@H](C(=O)N(C)C)[C@@]2(CCc3ccccc3C(=O)N2)C1 | 1.2 |
| Cc1ncc2c(n1)C1(CCN(C(=O)C(C)C)CC1)OCC2 | 5.49 |
| COc1cc2c(cc1CN1CCn3c(CO)nnc3C1)CCC2 | -4.05 |
| CC(C)N1CCc2onc(Cn3cccc3)c2C1 | 7.55 |
| CC(=O)N1CCN(c2cc(CCN)nc(C3CC3)n2)CC1 | -26.2 |
| Cc1ccc(N2CC[C@@H]3O[C@@H](COCc4cccnc4)CC[C@@H]32)nn1 | 8.37 |
| CS(=O)(=O)N[C@H]1CCO[C@]2(CCN(C(=O)c3ccccn3)C2)C1 | -73.3 |
| Cc1ccc(N2CCCC3(CCCC(=O)N3)C2)nn1 (stereo unspecified) | -1.52 |
| Cn1ccnc1CN1CCC2(CC(=O)N(c3ccc4c(c3)OCO4)C2)C1 (stereo unspecified) | -79.8 |
| O=c1c2sccc2nc2n1CCN(Cc1cc(F)ccc1F)CC2 | -21.8 |
| CO[C@@H]1CCN(Cc2ccc(C)o2)[C@H]1Cc1ccccc1 | -3.15 |
